Assay: Toxicity liver stage against HepG2, at 10uM
Type: cell-based
Set-up: test concentration 10 uM, cell line HepG2-A16-CD81EGFP
Details: human, HepG2-A16-CD81EGFP cells; read-out: INHIBITION
Method in brief: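 Uninfected HepG2-A16-CD81EGFP cells, 3 × 10^3 per well, 1536-well, plated on prespotted compound at 10 μM final, parasite-free screening media added to match infected plates; puromycin 10 μM positive, DMSO 0.5% negative; run in parallel with 48 h PbLuc assay at 37 °C, 5% CO2; viability by CellTiter-Glo luminescence, normalized to controls.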

Compound | cytotoxicity at 10 µM [%]
O=C(NCC(F)(F)C(F)F)c1ccncc1 | 10.3
O=C(c1ccc[nH]1)N1CCC2(CC1)COCCN(c1nccs1)C2 | 12.8
CCOc1ccc(NC(C)=O)cc1S(=O)(=O)Nc1nnc(C)s1 | -17.6
NC(=O)CN1C[C@@H](c2ccccc2F)[C@@]2(CCCCC(=O)N2)C1 | 7.04
COc1ccc(CN(C)Cc2ccnc(C3CCCO3)n2)cc1 (stereo not drawn) | 7.67
Cc1nn(C)cc1-c1cc(C(=O)NCC(C)(C)c2cccc(F)c2)n[nH]1 | 0.68
CCC(=O)N1CCN(C)C(=O)C(Cc2ccccc2-c2cccs2)C1 (stereo not drawn) | 4.89
O=C(Cn1c(C(F)F)cc2cccnc21)NC1CCCC1 | -22.2
Cn1ccnc1CN1CC[C@H](O)[C@@H](n2ccc(=O)[nH]c2=O)CC1 | -9.31
Cc1ccc(CC2CCCN(S(C)(=O)=O)C2)nc1 (stereo not drawn) | -8.58
CC1(C)CN(Cc2ccncc2)CCS1(=O)=O | -4.95
CC(C)CC(=O)NCC(O)c1c(F)cccc1F (stereo not drawn) | -2.24
Nc1nccnc1C(=O)NC1CCCN(Cc2c(F)cccc2F)C1 (stereo not drawn) | -2.14
CN(CCCNC(=O)c1ccc(C#N)cc1)CC(F)(F)F | 5.12
CC(=O)c1c(F)cccc1NC1CCN(C(=O)CC(C)C)CC1 | 22.6
O=C(C1CC(=O)N(c2ccccc2Br)C1)N1CCCCCC1 (stereo not drawn) | 8.52
Cc1c(CC(=O)N2CCN(C(C)C)CC2)nnn1-c1ccccc1 | -3.64
COCCc1noc(CN2CCCC2c2noc(C(C)C)n2)n1 (stereo not drawn) | -11.5
Cc1ccc(C(=O)N(C)Cc2cc(Br)cs2)cn1 | 9.06
CS(=O)(=O)c1ccc(C(=O)N2CCCC(n3cncn3)C2)o1 (stereo not drawn) | 7.85
O=C(CCc1ccccn1)N1CCCC(N2CCNC2=O)C1 (stereo not drawn) | 6.99

Compound | cytotoxicity at 10 µM [%]
CN(CC1(O)CCCC1)C(=O)c1cccc(Nc2cnccn2)c1 | -4.27
CN(CC(=O)Nc1cccc(F)c1)Cc1nc(N)nc(N(C)C)n1 | -6.13
CSCC(C)(O)CNc1cccc(F)c1C(C)=O (stereo not drawn) | 2.19
COc1ccc(CN2CCN(C(C)=O)CC2)cc1SC(F)(F)F | 7.31
Cc1nnc2n1CC(CNc1ncnc3ccccc13)CC2 (stereo not drawn) | -40
Cc1ccc(OCCSCCn2nc3ccccn3c2=O)cc1 | 7
N#CC1(NC(=O)c2ccc(-c3nc(C4CC4)n[nH]3)cc2)CCSC1 (stereo not drawn) | 4.39
CS(=O)(=O)NCCCNC(=O)c1cccnc1O | -17.7
CCOC(C)c1nc(CN2CCN(c3nccc(C)n3)CC2)cs1 (stereo not drawn) | -8.89
O=C(NC1CCCC1)NC1CCC(C(=O)N2CCSCC2)CC1 (stereo not drawn) | 3.58
COCCc1noc(CNC2CCCN(c3cccnn3)C2)n1 (stereo not drawn) | -13.7
CS(=O)(=O)c1ccc(OCCNCc2cccc(F)c2)cc1 | -9.06
Cn1ccc(C(=O)NC2CCC23CCN(C(=O)C2CCOCC2)CC3)c1 (stereo not drawn) | -81.4
Cn1ccc(C(=O)NC2CCC23CCN(C(=O)c2cnccn2)CC3)c1 (stereo not drawn) | -71.4
CN1CCN(Cc2cccnc2)Cc2cccnc21 | -76.9
CC(C)Nc1ncnc2c1CCN(C(=O)Cc1cccs1)CC2 | -80.9
O=C1NCC2(CCCN(C(=O)c3csc(-c4cccs4)n3)C2)O1 (stereo not drawn) | 0.55
COc1ncc(C(=O)N(Cc2cnn(C)c2)C(C)C)cn1 | 4.23
CCc1ccccc1CN1CCn2nc(CNC(C)=O)cc2C1 | 5.18
O=C(c1cscn1)N1CCCCC1c1nc2cc(F)ccc2[nH]1 (stereo not drawn) | 7.59
Cc1ccc(CN(C)Cc2cc(C3CC3)[nH]n2)c(O)n1 | 4.11

Compound | cytotoxicity at 10 µM [%]
Cc1n[nH]c(C)c1CNc1nc(-c2ccco2)nc2c1CCNCC2 | -3.43
O=C(CCN1CCCCO1)NCCSc1cnn[nH]1 | 0.956
CCc1ccc(CN(CCN(C)C)Cc2ccc(C)s2)nc1 | -43
CCc1nc(CC2CN(c3ncnc4nc(C)cc(C)c34)CCO2)no1 (stereo not drawn) | -5.79
COc1cccc(Cn2ncc(N(C)CCc3ccccc3)cc2=O)c1 | 2.93
Cc1cccnc1CN1CCN(C(=O)CCn2ccccc2=O)CC1 | 3.34
Cc1nc(CC(C)C)cc(C(=O)N2C[C@@H](N(C)C)[C@H](C(C)C)C2)n1 | 9.26
CCCc1cc(C(=O)N2C[C@H]3CCC[C@@]3(CO)C2)[nH]n1 | 10.4
Cc1nnc(CN2CCN(C)C3(CCNC(=O)CC3)C2)s1 (stereo not drawn) | -8.22
COCCN(Cc1nccs1)c1nc2c(s1)c(C)nn2C | -47.6
Cc1cc(C[C@@H]2COC[C@@H]2NC(=O)CN2CCOC2=O)on1 | -0.6
Cc1cc(CC(=O)N2CCCC2c2nc(C(C)C)no2)on1 (stereo not drawn) | -25.9
Cc1cc(C)n(C(=O)Cn2nc(C)c(I)c2C)n1 | -6.52
CCn1cc(N)c(-c2nnc3n2CCCC3)n1 | -8.72
Cn1cc(-c2cc(C(F)(F)F)n(CCCN)n2)cn1 | -6.11
NC(=O)C1CCN(C(=O)NCCNc2ccccn2)CC1 | -12.8
Cc1cccc2c1CCN(c1cc(N3CCCC3CO)ncn1)C2 (stereo not drawn) | -3.44
COc1cc(CCC(=O)NCC2CCCN2C)ccc1OCC(F)(F)F (stereo not drawn) | -5.99
O=C(CCNCC(F)(F)F)N1CCC(Nc2cccnn2)CC1 | -1.5
CSc1nccn1-c1cccc(C(=O)NCC2CC2)c1 | -10.6
COCCN1CCC(NC(=O)C2(c3cc(C)cc(C)c3)CC2)CC1 | -4.37

Compound | cytotoxicity at 10 µM [%]
CC(C)c1nc2c(n1C)CCN(Cc1nc(-c3cccs3)no1)C2 | -10.1
Cn1cc(C(=O)NC2CCN(C(=O)NCCSC(F)(F)F)CC2)cn1 | 2.36
CCc1nc(CN(Cc2cccs2)CC2CCCO2)no1 (stereo not drawn) | 2.26
O=C(Cc1c[nH]c2ccccc12)N1CCC(Nc2cccnn2)CC1 | -5.08
Cc1cc(C(=O)NCC(C)N2CCc3ccccc32)no1 (stereo not drawn) | -8.8
O=C(c1cccnc1N1CCOCC1)N1CCCC1Cn1cccn1 (stereo not drawn) | -2.53
O=C1CCCN1Cc1ncn2c1CN(Cc1cccs1)CCC2 | -84.1
Cn1ccnc1CN1CCC2(CCCN2c2ncccn2)CC1 | 7.55
COc1cc(N2CCC3(CCCN3Cc3ccn(C)n3)CC2)ncn1 | 4.89
c1nc2c(c(C3CC3)n1)CCN(Cc1ccc3c(c1)OCO3)CC2 | -17.1
Brc1ccc(CNCc2nnc3n2CCCCC3)s1 | -0.254
c1cnc(NC[C@@H]2CCC[C@@H]3CN(Cc4cccnc4)C[C@@H]32)nc1 | -14.3
c1cncc(COCc2nnc3n2CCN(Cc2ccsc2)C3)c1 | -21.6
Fc1ccc(CN2CCC3(CCN(Cc4nccs4)CC3)C2)cc1 | 5.04
COCCN1CCCn2cnc(CN(C)C(C)C)c2C1 | 6.53
O=C(NCc1cccnc1)[C@@H]1C[C@H]2[C@H](CCN2c2ncc(F)cn2)O1 | -85.3
N#Cc1cccc(CN2CC[C@@H]3[C@@H]2CC(=O)N3CCN2CCCC2)c1 | -84.4
O=C(Cc1cccs1)N1CCC2(CC1)COCCN2CC1CC1 | 4.98
CCCn1nccc1NC(=O)CN1CCOC(Cn2cc(C)cn2)C1 (stereo not drawn) | 1.88
CN(C)C(=O)N1C[C@H]2CC[C@@H](C1)N(Cc1ccc3nsnc3c1)C2 | -6.69
